This is an account of results in paper PMC3290340 (Pigment cell & melanoma research, 2012).

For one data set, the system named is melanoma cells. As to the kind of experiment: MTS cell viability, average/range over the melanoma cell lines. Type of data set: cell-based, human. The essentials:
(§1)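 5×10^3 cells/well in DMEM/10% FBS, pre-grown 36 h (melanoma lines) or 72 h (FF2441 fibroblasts, FOM melanocytes). Then exposed to test compound (0.5–100 μM) or DMSO for 24, 48 or 72 h. Viability by MTS relative to vehicle-treated cells; IC50 fitted per line. Melanoma values also averaged across the six melanoma lines.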

In the next data set the test system is A375M cells. As to the kind of experiment: Caspase-3/7 activity. The data set is classed as cell-based, human. Particulars: 72 hours, tested 1, 2.5, 5.0 μM. The essentials:
(§2)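 UACC 903, A375M or 1205 Lu cells (5×10^3/well, 96-well) exposed 72 h to test compound or DMSO. Caspase-3/7 substrate Z-DEVD-R110 (Apo-ONE kit) added 4 h before the end of treatment. Read-out is fold increase in caspase-3/7 activity over DMSO-treated cells. At least 3 independent experiments, SEM.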

Data set [1] concerns 1205 Lu xenografted melanoma tumors. As to the kind of experiment: Xenografted 1205 Lu melanoma tumor growth. Particulars: 1205 Lu xenograft, 100 mg/kg i.p. Mon/Wed/Fri, day 21. Type of data set: in vivo, nude mice. Summed up:
(§3)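 Female nude mice, 4-6 weeks old, injected s.c. above both rib cages with 5×10^6 UACC 903 or 2.5×10^6 1205 Lu cells in 0.2 ml DMEM/10% FBS. On day 6, randomized (n=5, 10 tumors per group). Dosed i.p. at 100 mg/kg in 50 μl DMSO (or DMSO alone) Mon/Wed/Fri for 3 weeks. Tumor dimensions by calipers; body weight monitored.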

Data set [2] has as its system 1205 Lu cells. The data set can be described thus: Cellular S-1-P and ceramide content by LC-MS-MS, 1205 Lu. The settings on record: 48 hours. Type of data set: cell-based, human. The essentials:
(§4)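 UACC 903 or 1205 Lu cells (2.0×10^6, triplicate dishes) in DMEM/10% FBS; after 24 h, PBS-washed and treated 48 h with 2.5 or 5.0 μM test compound or DMSO. Floating cells pelleted at 500 x g, 5 min, 4 °C, PBS-washed and pooled with scraped adherent cells. Extracts assayed by LC-MS-MS for sphingosine, S-1-P and ceramides.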

In the next data set the test system is A375M melanoma cells. As to the kind of experiment: MTS cell viability, A375M. The settings on record: value of the text (Fig. 3A, 72 hours). The data set is classed as cell-based, human. The essentials: as §1
The nature of data set [3]: Body weight during i.p. treatment. The settings on record: 100 mg/kg. The data set is classed as in vivo, nude mice.
Data set [4] concerns UACC 903 xenografted melanoma tumors. The data set can be described thus: Xenografted UACC 903 melanoma tumor growth. Type of data set: in vivo, nude mice. The settings on record: UACC 903 xenograft, 100 mg/kg i.p. Mon/Wed/Fri, day 22. Summed up:
as §3

Data set [5] relates to 1205 Lu cells. The data set can be described thus: Caspase-3/7 activity. Type of data set: cell-based, human. The settings on record: 72 hours, tested 1, 2.5, 5.0 μM. Summed up:
as §2

Data set [6] relates to UACC 903 cells. As to the kind of experiment: Cellular S-1-P and ceramide content by LC-MS-MS, UACC 903. Type of data set: cell-based, human. The settings on record: UACC 903, 2.5 and 5.0 μM, 48 hours. The essentials: as §4
A further data set concerns UACC 903 melanoma cells. The data set can be described thus: MTS cell viability, UACC 903. The data set is classed as cell-based, human. The essentials: as §1
The subject of data set [7] is CYCLIN D1 in UACC 903 cells. The data set can be described thus: Western blot of CYCLIN D1. Particulars: 72 h; for Decrease in CYCLIN D1 expression: compared to DMSO. The data set is classed as cell-based, human. The essentials:
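UACC 903 cells treated 72 h with test compound or DMSO and lysed in HEPES pH 7.5 buffer with protease/phosphatase inhibitors. Lysates cleared at 10,000 x g, 10 min, 4 °C; 30 μg protein per lane. Blotted to PVDF and detected by ECL. Band intensity densitometry given as percent change versus DMSO-treated cells.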

In data set [8] the test system is UACC 903 cells. The data set can be described thus: Caspase-3/7 activity. Type of data set: cell-based, human. Particulars: UACC 903, 72 hours, tested 1, 2.5, 5.0 μM. The essentials: as §2
Data set [9] deals with UACC 903 cells. As to the kind of experiment: Cell cycle analysis. Type of data set: cell-based, human. The settings on record: 72 h. The essentials:
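1.5×10^6 UACC 903 cells grown in 100-mm dishes, then treated 72 h with 1, 2.5 or 5.0 μM test compound or DMSO. Floating plus adherent cells collected by trypsinization and stained 30 min at 4 °C (propidium iodide 100 μg/ml, RNase A 20 μg/ml, Triton X-100 3 μg/mL in 0.1% sodium citrate). Phase distribution by FACScan.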

A further data set relates to 1205 Lu melanoma cells. As to the kind of experiment: MTS cell viability, 1205 Lu. The settings on record: value of the text (Fig. 3A, 72 hours). The data set is classed as cell-based, human. Summed up: as §1
For a further data set, the target named is recombinant SPHK1 (Homo sapiens, UniProt Q9NYA1). As to the kind of experiment: In vitro SphK activity assay with recombinant SPHK1. Type of data set: biochemical. The settings on record: recombinant protein, Fig. 2B.
Sequence of recombinant SPHK1 (Q9NYA1 whole entry): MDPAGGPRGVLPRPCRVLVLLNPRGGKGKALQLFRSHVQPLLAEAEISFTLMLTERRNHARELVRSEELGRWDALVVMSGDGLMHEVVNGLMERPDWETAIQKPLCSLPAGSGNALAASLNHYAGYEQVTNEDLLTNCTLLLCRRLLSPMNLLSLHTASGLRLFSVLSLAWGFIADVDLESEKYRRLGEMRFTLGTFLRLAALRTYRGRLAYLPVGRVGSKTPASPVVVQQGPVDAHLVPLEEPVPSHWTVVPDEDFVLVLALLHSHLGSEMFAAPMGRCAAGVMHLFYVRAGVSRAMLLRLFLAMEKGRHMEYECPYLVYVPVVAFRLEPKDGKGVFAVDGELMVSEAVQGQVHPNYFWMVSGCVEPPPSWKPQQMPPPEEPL
The target in another data set is T1, recombinant SPHK2 (Homo sapiens, UniProt Q9NRA0).
T1 sequence (Q9NRA0 1-654): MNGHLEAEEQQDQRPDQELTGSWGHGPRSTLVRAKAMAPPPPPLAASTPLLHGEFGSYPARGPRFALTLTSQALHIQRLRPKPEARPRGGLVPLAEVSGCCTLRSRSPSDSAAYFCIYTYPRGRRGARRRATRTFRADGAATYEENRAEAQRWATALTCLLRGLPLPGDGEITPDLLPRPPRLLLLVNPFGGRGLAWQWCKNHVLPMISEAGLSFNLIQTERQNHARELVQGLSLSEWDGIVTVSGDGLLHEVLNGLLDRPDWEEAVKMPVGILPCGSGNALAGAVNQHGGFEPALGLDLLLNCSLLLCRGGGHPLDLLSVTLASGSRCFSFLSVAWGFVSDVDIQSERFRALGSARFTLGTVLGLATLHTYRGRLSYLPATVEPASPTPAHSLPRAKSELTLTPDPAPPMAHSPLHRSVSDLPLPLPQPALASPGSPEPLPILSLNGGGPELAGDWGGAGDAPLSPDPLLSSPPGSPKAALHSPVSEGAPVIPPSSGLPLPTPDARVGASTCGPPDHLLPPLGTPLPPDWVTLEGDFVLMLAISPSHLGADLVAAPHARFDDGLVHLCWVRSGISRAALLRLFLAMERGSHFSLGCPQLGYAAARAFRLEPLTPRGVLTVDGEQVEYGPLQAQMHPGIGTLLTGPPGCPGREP
The data set can be described thus: In vitro SphK activity assay with recombinant SPHK2. The data set is classed as biochemical. The settings on record: Fig. 2B.

Where [10] appears, read: UACC 903, 2.5 μM, compared to DMSO.

`O=C(N/N=C/c1c(O)ccc2ccccc12)c1cc(-c2ccc3ccccc3c2)n[nH]1` [SKI-I]: the “Fold more effective than SKI-II (average IC50 values)” value with melanoma cells (SKI-I compared to SKI-II) is recorded as ~ 10 fold. In addition, the IC50 was determined as 20.6 µM in the data set with melanoma cells (read-out: Average IC50 for melanoma cells, 24 h treatment); 1.3 ± 0.27 µM with A375M melanoma cells; 5.72 ± 0.35 µM with UACC 903 melanoma cells (UACC 903, value of the text (Fig. 3A, 72 hours)); 4.89 ± 0.63 µM in the data set with 1205 Lu melanoma cells. Besides, the “Concentration of maximal caspase-3/7 activity” value in the data set on A375M cells came out at 2.5 µM; in the data set on 1205 Lu cells [5], 5 µM; in the data set on UACC 903 cells [8], 5 µM. The “Difference in tumor volume between vehicle control and treatment group” value in [1] is listed as ~ 26%; in data set [4] it was ~ 40%. The “Effect on cellular S-1-P” value with 1205 Lu cells [2] is recorded as “no significant change”. For the same molecule, the entries for the “Effect on cellular ceramide levels” value in the data set on 1205 Lu cells [2] and with UACC 903 cells [6] were “increased” and “induced”, respectively. The Body weight change result in data set [3] is recorded as “No weight changes”. In addition, the “Reduction of cell viability” value with UACC 903 melanoma cells (UACC 903, 5 μM, 72 hours) amounted to 50%. Besides, the “Decrease in CYCLIN D1 expression” value was 86.1% in data set [7] (UACC 903, 1 μM) and 97.1% in data set [7] (UACC 903, 2.5 μM). Further, in data set [7] (UACC 903, 5 μM), the “CYCLIN D1 levels” value is on record as “almost undetectable”. The “Fold decrease of the G0/G1 cell population” value with UACC 903 cells [9] (setting [10]) amounted to 2.4 fold. Moreover, the “Fold increase of the G2/M population” value in the data set with UACC 903 cells [9] (setting [10]) worked out at 2.5 fold. Besides, the G2/M cell population entry in the data set on UACC 903 cells [9] (UACC 903, 5 μM) is “below detectable levels”.

`Oc1ccc(Nc2nc(-c3ccc(Cl)cc3)cs2)cc1` [SKI-II, 2-(p-hydroxyanilino)-4-(p-chlorophenyl) thiazole]: in data set [3], the Body weight change entry is recorded as “No weight changes”. Further, the “Inhibition of SPHK1 activity” value at recombinant SPHK1 is “effective at inhibiting”. Besides, in data set [4], the “Difference in tumor volume between vehicle control and treatment group” value is “no effect on tumor growth”. Also, in the data set with UACC 903 cells [6], the “Effect on cellular S-1-P” value was “did not effect” and the “Effect on cellular ceramide levels” value is reported as “did not effect”. For the same molecule, on recombinant SPHK2 (recombinant protein), the “Inhibition of SPHK2 activity” value is recorded as “effective at inhibiting”. For the same molecule, the “Selectivity SPHK1 versus SPHK2” value on recombinant SPHK2 (recombinant proteins) is on record as “slightly enhanced selectivity to SPHK2”.
